According to ChEMBL document CHEMBL1148508, “Design and synthesis of phosphotyrosine peptidomimetic prodrugs” (J Med Chem, 2006):

What was measured:
[1] = tested on: Panel NCI-62 (62 carcinoma cell lines); test: Antiproliferative activity against human NCI62 cell line after 48 hrs; type: functional
In short: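 NCI 60-panel screen (62 cell lines): cells grown 24 h in supplemented RPMI 1640, then exposed to drug 48 h at 5 concentrations, 10^-8 to 10^-4 M. Stopped with cold trichloroacetic acid, fixed, sulforhodamine B stained, bound dye solubilized and absorbance read. Growth inhibition from time-zero, control and treated absorbances; GI50 as mean ± S.D. across 62 lines.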

Jurkat = test: Inhibition of NFAT-mediated luciferase gene transcription in human jurkat J77 cell line after 6 hrs; type: functional, cell-based
In short: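 Jurkat J77 cells electroporated (300 V, 800 μF) with NFAT-luciferase plasmid (four NFAT sites), grown 24 h in FBS-RPMI. Pretreated 1 h with compound (0.1-1000 μM, DMSO stocks), then stimulated with PMA plus anti-CD3 (2 μg/well) for 6 h. Lysate luciferase read; sigmoidal fit of RLU vs log concentration, IC50 = 50% drop versus DMSO control; mean ± S.E., n = 4.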

| SMILES | GI50 [1] [µM] | IC50 (Jurkat) [µM] |
| --- | --- | --- |
| CC(NC(=O)Cc1ccc(OP(=O)(OCc2ccc([N+](=O)[O-])o2)N(C)CCCCCl)cc1)c1ccc(OCC2CCCCC2)c(C(N)=O)c1 (stereo not given) | 3 | 9 |
| CC(=O)N[C@@H](Cc1ccc(OP(=O)(OCc2ccc([N+](=O)[O-])o2)N(C)CCCCCl)cc1)C(=O)NC(C)c1ccc(OCC2CCCCC2)c(C(N)=O)c1 (stereo not given in full) | 6 | 21 |
| CC(=O)N[C@@H](Cc1ccc(NP(=O)(OCc2ccc([N+](=O)[O-])o2)N(C)CCCCCl)cc1)C(=O)NC(C)c1ccc(OCC2CCCCC2)c(C(N)=O)c1 (stereo not given in full) |  | 28 |
| CC(NC(=O)Cc1ccc(NP(=O)(OCc2ccc([N+](=O)[O-])o2)N(C)CCCCCl)cc1)c1ccc(OCC2CCCCC2)c(C(N)=O)c1 (stereo not given) |  | 20 |
| CC(NC(=O)c1ccc(NP(=O)(OCc2ccc([N+](=O)[O-])o2)N(C)CCCCCl)cc1)c1ccc(OCC2CCCCC2)c(C(N)=O)c1 (stereo not given) | 18 | 16 |
| CC(NC(=O)c1ccc(OP(=O)(OCc2ccc([N+](=O)[O-])o2)N(C)CCCCCl)cc1)c1ccc(OCC2CCCCC2)c(C(N)=O)c1 (stereo not given) | 12 | 31 |
